In data set [1] the target is T1, Acb2 (Pseudomonas phage PaMx33, UniProt A0A1C8HPQ3). Nature of the data set: Isothermal titration calorimetry. It is filed as binding.
Data set [2] addresses Acb2 Y11A (Pseudomonas phage PaMx33, UniProt A0A1C8HPQ3, Y11A). The experiment in a line: ITC / native PAGE binding of 3’,3’-cGAMP to Acb2 Y11A mutant. The settings on record: ITC and native PAGE.
The target in data set [3] is T1, Acb2. The experiment in a line: HPLC assay of cyclic dinucleotide sequestering by Acb2. In kind it is binding. Conditions: 40 μM Acb2 pre-incubated with 4 μM cyclic dinucleotide.
Data set [4] deals with Acb2 K26A (Pseudomonas phage PaMx33, UniProt A0A1C8HPQ3, K26A). The experiment in a line: ITC / native PAGE binding of 3’,3’-cGAMP to Acb2 K26A mutant. The settings on record: ITC and native PAGE.
The target of data set [5] is CapV (Pseudomonas aeruginosa, UniProt P0DX85). The experiment in a line: Fluorogenic biochemical assay for CapV phospholipase activity. The arrangement: species or system P. aeruginosa BWHPSA011 (Pa011). The settings on record: 3’,3’-cGAMP 0.025-0.8 μM, other cyclic dinucleotides 0.8 μM.
For data set [6], the system named is Acb2 homolog from E. coli phage T4 (gene vs.4). The settings on record: cited from earlier work.
Data set [7] addresses T1, Acb2. Nature of the data set: Native-PAGE assay of Acb2 with cyclic dinucleotides. It is filed as binding. The settings on record: Acb2 14.3 μM, cyclic dinucleotide 1.8-7.2 μM. The essentials: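 Purified Acb2 (14.3 μM) preincubated 10 min at 18°C with cyclic dinucleotide at 1.8, 3.6 or 7.2 μM. Mixtures resolved on 5% native polyacrylamide gels and stained with Coomassie blue.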

Data set [8] deals with the molecule itself. The experiment in a line: crystal structure.
Data set [9] deals with Pa011 CBASS immunity. Nature of the data set: Plaque assays with PaMx41 phage on Pa011 WT. It is filed as cell-based, Pseudomonas aeruginosa. Conditions: variant overexpressed in Pa011 WT, in the presence of CBASS. The essentials:
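gp24 variants expressed episomally from arabinose-inducible, gentamicin-selected pHERD30T in Pa011 WT and ΔCBASS. Overnight culture (150 μl) mixed with top agar on LB agar. Phage lysate 10-fold serially diluted and spotted (2 μl) onto the solidified top agar; plates incubated at 37°C and titre read from plaques.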

In data set [10] the target is T2, CdnA-Cap2 complex (Pseudomonas aeruginosa, UniProt P0DX86+P0DX87, C105A/C479A).
T2 sequence (P0DX86 1-380): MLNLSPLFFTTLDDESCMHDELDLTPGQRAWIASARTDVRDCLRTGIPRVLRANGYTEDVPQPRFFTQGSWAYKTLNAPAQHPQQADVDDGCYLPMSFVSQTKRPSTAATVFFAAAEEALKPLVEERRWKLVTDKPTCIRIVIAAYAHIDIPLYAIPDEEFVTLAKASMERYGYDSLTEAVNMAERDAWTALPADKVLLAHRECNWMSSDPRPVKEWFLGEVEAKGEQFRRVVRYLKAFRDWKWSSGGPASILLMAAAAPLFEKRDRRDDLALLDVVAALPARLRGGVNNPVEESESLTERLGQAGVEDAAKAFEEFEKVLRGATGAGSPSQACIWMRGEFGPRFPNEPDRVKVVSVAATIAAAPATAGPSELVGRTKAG
T2 sequence (P0DX87 1-543 C105A/C479A): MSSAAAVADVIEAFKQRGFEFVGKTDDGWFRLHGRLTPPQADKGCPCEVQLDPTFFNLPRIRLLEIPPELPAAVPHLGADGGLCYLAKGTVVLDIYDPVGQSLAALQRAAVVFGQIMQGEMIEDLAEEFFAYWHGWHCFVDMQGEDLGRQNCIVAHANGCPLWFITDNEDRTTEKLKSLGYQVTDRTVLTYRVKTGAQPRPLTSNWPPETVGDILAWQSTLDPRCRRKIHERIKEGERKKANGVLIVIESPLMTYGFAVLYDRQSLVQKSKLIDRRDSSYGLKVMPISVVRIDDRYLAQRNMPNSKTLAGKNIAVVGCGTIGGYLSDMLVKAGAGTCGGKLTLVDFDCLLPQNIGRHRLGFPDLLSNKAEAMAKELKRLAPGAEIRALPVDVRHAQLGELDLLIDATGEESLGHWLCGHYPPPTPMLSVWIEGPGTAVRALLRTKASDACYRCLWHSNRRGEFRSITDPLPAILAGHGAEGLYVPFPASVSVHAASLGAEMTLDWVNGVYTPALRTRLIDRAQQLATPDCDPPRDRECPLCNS
The experiment in a line: Gel filtration assay of Acb2 with CdnA-Cap2 complex. The settings on record: molar ratio 5:1. It is filed as binding, P. aeruginosa BWHPSA011 (Pa011). In short, it runs like this: (§1)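 Acb2 (E. coli BL21(DE3), 0.2 mM IPTG at OD600 0.8, 18°C 12 h; Ni-NTA, tag removed with Ulp1, Superdex-200) incubated with His-tagged partner protein at 5:1 molar ratio overnight on ice. Gel filtration was on Superdex-200 increase 10/300 GL in 10 mM Tris–HCl pH 8.0, 200 mM NaCl, 5 mM DTT at 0.5 mL/min. Fractions were analysed by SDS-PAGE with Coomassie staining.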

Data set [11] addresses T3, CdnA (Pseudomonas aeruginosa, UniProt P0DX86).
T3 sequence (P0DX86 1-380): T2 sequence (P0DX86 1-380)
Nature of the data set: Gel filtration assay of Acb2 with CdnA. In kind it is binding, P. aeruginosa BWHPSA011 (Pa011). Conditions: molar ratio 5:1. The essentials:
as §1

In data set [12] the target is T4, CapV (Pseudomonas aeruginosa, UniProt P0DX85).
T4 sequence (P0DX85 whole entry, looked up): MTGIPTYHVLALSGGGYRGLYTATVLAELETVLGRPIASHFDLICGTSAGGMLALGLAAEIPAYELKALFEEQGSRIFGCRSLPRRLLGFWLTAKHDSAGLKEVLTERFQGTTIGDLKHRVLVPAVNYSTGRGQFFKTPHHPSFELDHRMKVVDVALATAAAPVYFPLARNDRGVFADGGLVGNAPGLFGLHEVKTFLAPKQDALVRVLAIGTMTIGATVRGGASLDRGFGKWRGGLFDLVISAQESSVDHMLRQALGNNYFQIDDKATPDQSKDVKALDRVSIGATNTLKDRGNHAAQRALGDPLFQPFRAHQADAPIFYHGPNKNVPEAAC
Nature of the data set: Fluorogenic biochemical assay for CapV phospholipase activity. The arrangement: species or system P. aeruginosa BWHPSA011 (Pa011). The settings on record: Acb2 or mutant 32 μM preincubated with 0.8 μM 3’,3’-cGAMP for 10 minutes.

Data set [13] has as its system 3’,3’-cGAMP levels in phage-infected Pa011 cells. The experiment in a line: Intracellular 3’,3’-cGAMP measurements by ELISA in phage-infected Pa011 cells. Conditions: overexpression in phage-infected Pa011 WT cells. In kind it is cell-based, Pseudomonas aeruginosa.
In data set [14] the target is T5, Cap2 (Pseudomonas aeruginosa, UniProt P0DX87).
T5 sequence (P0DX87 1-543): T2 sequence (P0DX87 1-543 C105A/C479A) with A105C, A479C
Nature of the data set: Gel filtration assay of Acb2 with Cap2. It is filed as binding, P. aeruginosa BWHPSA011 (Pa011). The settings on record: molar ratio 5:1. The essentials: as §1

Data set [15] concerns the target T4, CapV. Nature of the data set: Gel filtration assay of Acb2 with CapV. It is filed as binding, P. aeruginosa BWHPSA011 (Pa011). Conditions: molar ratio 5:1. In short, it runs like this:
as §1

Positions count from the first letter of the chain named. Names and notes keep the numbering of the source.

Acb2 K26A, sequence (A0A1C8HPQ3 whole entry K26A): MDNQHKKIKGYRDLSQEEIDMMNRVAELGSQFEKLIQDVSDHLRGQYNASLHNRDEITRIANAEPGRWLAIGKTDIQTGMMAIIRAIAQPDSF
Acb2 Y11A, sequence (A0A1C8HPQ3 whole entry Y11A): as the sequence (A0A1C8HPQ3 whole entry K26A) above, with Y11A, A26K counted along it

Consider `Nc1ncnc2c1ncn2[C@@H]1O[C@@H]2COP(=O)(O)O[C@H]3[C@@H](O)[C@H](n4ccc(=O)[nH]c4=O)O[C@@H]3COP(=O)(O)O[C@H]2[C@H]1O` [3’,3’-c-UMP-AMP], for which, in data set [1], the Kd was about 97 nM.

In turn, `Nc1nc2c(ncn2[C@@H]2O[C@@H]3COP(=O)(O)O[C@H]4[C@@H](O)[C@H](n5ccc(=O)[nH]c5=O)O[C@@H]4COP(=O)(O)O[C@H]3[C@H]2O)c(=O)[nH]1` [3’,3’-c-UMP-GMP] returned a dissociation constant Kd in [1] of about 524 nM.

Molecule `O=c1ccn([C@@H]2O[C@@H]3COP(=O)(O)O[C@H]4[C@@H](O)[C@H](n5ccc(=O)[nH]c5=O)O[C@@H]4COP(=O)(O)O[C@H]3[C@H]2O)c(=O)[nH]1` [3’,3’-c-di-UMP] displayed a Kd in data set [1] of about 99 nM.

Consider `Nc1nc2c(ncn2[C@@H]2O[C@@H]3COP(=O)(O)O[C@H]4[C@@H](O)[C@H](n5cnc6c(N)ncnc65)O[C@@H]4COP(=O)(O)O[C@H]3[C@H]2O)c(=O)[nH]1` [3’,3’-cGAMP], for which the “binding of 3’,3’-cGAMP to Acb2 Y11A in vitro” value in data set [2] is “abolished”. Moreover, in data set [3], the “sequestering of cyclic dinucleotide by Acb2 (HPLC)” value (“sequestering of cyclic dinucleotide” below) is reported as “depletes detectable”. Besides, the Kd in [1] is about 87 nM; in [6], about 30 nM. For the same molecule, in [4], the “binding of 3’,3’-cGAMP to Acb2 K26A in vitro” value is given as “abolished”. Moreover, the “activation of CapV phospholipase activity” value in [5] is “activated”. Besides, the “shift of purified Acb2 protein in native gel” value in data set [7] was “significant shift”.

For `Nc1ncnc2c1ncn2[C@@H]1O[C@@H]2COP(=O)(O)O[C@H]3[C@@H](O)[C@H](n4cnc5c(N)ncnc54)O[C@@H]3COP(=O)(O)O[C@H]2[C@H]1O` [c-di-AMP], the “sequestering of cyclic dinucleotide” value in [3] is “sequester”. Further, in [1], the Kd is about 66 nM.

`Nc1nc2c(ncn2[C@@H]2O[C@@H]3COP(=O)(O)O[C@H]4[C@@H](O)[C@H](n5cnc6c(=O)[nH]c(N)nc65)O[C@@H]4COP(=O)(O)O[C@H]3[C@H]2O)c(=O)[nH]1` [c-di-GMP]: the “sequestering of cyclic dinucleotide” value in [3] is “very weak sequestering effect”.

B1: Acb2 (anti-CBASS 2) from phage PaMx33 (natural protein, Pseudomonas aeruginosa phage PaMx33, UniProt A0A1C8HPQ3 1-93, looked up)
chain: MDNQHKKIKGYRDLSQEEIDMMNRVKELGSQFEKLIQDVSDHLRGQYNASLHNRDEITRIANAEPGRWLAIGKTDIQTGMMAIIRAIAQPDSF
For B1, in [8], the “stoichiometry N” value was 6.

B2: long gp24: 94 a.a. version of PaMx41 gp24 (orf24 X37Q), named Acb2 hereafter (protein)
chain: B1 chain
modifications: left off: His6-SUMO, end not stated, cleaved
On to B2, for which the “increase of PaMx41 WT phage titer” value in [9] is recorded as ≥ 4 orders of magnitude.

B3: Acb2: phage anti-CBASS protein 2, purified from the naturally CBASS-resistant PaMx33 phage; hexameric cyclic dinucleotide sponge (protein)
chain: B1 chain
modifications: left off: His6-SUMO, end not stated, cleaved
Regarding B3, the “binding of Acb2 to the CdnA-Cap2 complex” value in data set [10] is given as “did not bind”. For the same molecule, the “binding of Acb2 to purified CdnA” value in data set [11] is given as “did not bind”. Besides, the “effect on 3’,3’-cGAMP-activated CapV activity” value in data set [12] was “abrogated”. The “effect on detectable 3’,3’-cGAMP levels” value in data set [13] is “reduced”. Further, the “binding of Acb2 to purified Cap2” value in data set [14] is reported as “did not bind”. In addition, in data set [15], the “binding of Acb2 to purified CapV” value is reported as “did not bind”.

(Values after article PMC9975087 (Cell, 2023).)
